These results are taken from ChEMBL document CHEMBL4038313, “Expanding the Antiviral Spectrum of 3-Fluoro-2-(phosphonomethoxy)propyl Acyclic Nucleoside Phosphonates: Diamyl Aspartate Amidate Prodrugs” (J Med Chem, 2017).

A short description of data set [1]: Stability of the compound in phosphate buffer of pH 8 at 1 mg after 14 hrs by 31P NMR spectroscopy. It is filed as physicochemical. As to conditions: read-out: Stability. A digest of the protocol:
(§1)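 1 mg compound in 0.2 mL acetone-d6 plus 0.3 mL pH 8 buffer (0.1 M Na2HPO4 adjusted with 0.1 M HCl). In situ 31P NMR (202 MHz) at 37 °C, spectra every 30 min over 14 h.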

Data set [2] deals with Human alphaherpesvirus 3. Briefly: Potency index, ratio of (S)-9-[3-Fluoro-2-(phosphonomethoxy)propyl]adenine EC50 to compound EC50 for thymidine kinase expressing Varicella-Zoster virus Oka. It is filed as functional, strain Oka vaccine. A digest of the protocol: (§2)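 HEL fibroblast monolayers inoculated with 100 CCID50 HCMV (AD-169, Davis) or 20 PFU VZV (TK+ Oka, TK− 07-1). Adsorbed 1–2 h, inoculum removed, then incubated with compound dilutions. HCMV cytopathicity or VZV plaques scored once untreated infected controls reached completion. EC50 is 50% reduction. SI is CC50/EC50, and the potency ratio is the ratio of EC50s.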

The subject of data set [3] is Human alphaherpesvirus 3. Briefly: Potency index, ratio of (S)-9-[3-Fluoro-2-(phosphonomethoxy)propyl]adenine EC50 to compound EC50 for thymidine kinase deficient Varicella-Zoster virus 07-1. The class given is functional. Put shortly:
as §2

Data set [4] concerns Human immunodeficiency virus 1. Briefly: Antiviral activity against CXCR4-tropic HIV-1 NL4-3 infected in human MT4 cells assessed as inhibition of virus-induced cytopathic effect after 6 days by XTT dye based assay. It is filed as functional, cell-based. As to conditions: Human immunodeficiency virus 1, NL4-3, MT4, 144 h. A digest of the protocol: (§3)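 MT-4 cells, 1 × 10^4 per well, given compound dilutions and wild-type NL4-3 or K65R NL4-3. Virus titred to give 85–95% cell killing at day 6. Incubated 6 days at 37 °C, 5% CO2. Viability read by XTT at 450/650 nm. EC50 from CPE reduction and toxicity from uninfected drug wells, by four-parameter fit. Fold change is K65R EC50 over wild-type EC50.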

Data set [5] deals with Human betaherpesvirus 5. Briefly: Antiviral activity against HCMV Davis strain infected in HEL cells assessed as inhibition of virus-induced cytopathic effect. The conditions noted are these: Human betaherpesvirus 5, Davis. It is filed as functional, cell-based. Put shortly:
as §2

Data set [6] can be described thus: Selectivity index, ratio of CC50 for HEL cells to EC50 for thymidine kinase expressing Varicella-Zoster virus Oka. As to conditions: human, read-out: Ratio CC50/EC50. It is filed as toxicity. Put shortly: as §2
Data set [7] in a line: Half life in human plasma at 1 uM by HPLC-MS/MS method. The class given is ADME, cell-free. A digest of the protocol:
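Human plasma preincubated 10 min with pH 7.4 phosphate buffer at 37 °C. Compound added at final 1 μM and sampled at 0, 0.5, 1, 1.5 and 2 h into acetonitrile. Centrifuged and analysed by HPLC-MS/MS. t1/2 is the mean of two experiments.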

Data set [8] concerns Hepatitis B virus. Briefly: Antiviral activity against HBV ayw1 infected in human HepG2(2.2.15) cells assessed as reduction in viral replication by measuring intracellular viral DNA copy number after 6 days byr by real-time qPCR assay. It is filed as functional, cell-based. The conditions noted are these: ayw1, HepG2 2.2.15, 144 h. Put shortly:
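Run as the HepG2.2.15 6-day assay (triplicate compound, medium with compound renewed at day 3). At the end, total intracellular DNA was isolated from the cells and HBV DNA copy number measured by TaqMan qPCR. EC50/EC90 derived; SI is CC50/EC50.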

Data set [9] relates to Human alphaherpesvirus 3. Briefly: Antiviral activity against thymidine kinase expressing Varicella-Zoster virus Oka strain assessed as inhibition of plaque formation. The class given is functional. As to conditions: Human alphaherpesvirus 3, strain Oka vaccine. A digest of the protocol:
as §2

The nature of data set [10]: Stability of the compound in phosphate buffer of pH 8 at 1 mg after 1 hr by 31P NMR spectroscopy. The class given is physicochemical. As to conditions: pH 8, 1 h. Put shortly: as §1
Data set [11] in a line: Selectivity index, ratio of CC50 for HepG2.2.15 cells to EC50 for HBV ayw1 infected in human HepG2(2.2.15) cells assessed as reduction in viral replication by measuring extracellular viral DNA copy. Put shortly:
(§4)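 HepG2.2.15 cells (two copies of HBV ayw1 genome), 1.5 × 10^4/well in DMEM with 2% FBS and 380 μg/mL G418. After 16–24 h, compound added in triplicate, medium with compound renewed at day 3. Supernatant collected at day 6, Pronase-treated, and extracellular HBV DNA measured by TaqMan qPCR (precore/core) against an HBV DNA standard curve. EC50/EC90 derived; CC50 by MTS uptake.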

Data set [12] has as its system Hepatitis B virus. Briefly: Antiviral activity against HBV ayw1 infected in human HepG2(2.2.15) cells assessed as reduction in viral replication by measuring extracellular viral DNA copy number after 6 days by real-time qPCR method. It is filed as functional, cell-based. As to conditions: ayw1, HepG2 2.2.15, 144 h. Put shortly:
as §4

Data set [13] relates to Human immunodeficiency virus 1. Briefly: Antiviral activity against tenofovir-resistant CXCR4-tropic HIV-1 NL4-3 harboring reverse transcriptase K65R mutant infected in human MT4 cells assessed as inhibition of viral replication inhibition of virus-induced cytopathic effect after 6 days by XTT dye based assay. It is filed as functional, cell-based. As to conditions: Human immunodeficiency virus 1, NL4-3, MT4, 144 h. Put shortly: as §3

Data set [14] deals with Human immunodeficiency virus 1. Briefly: Potency index, ratio of (S)-9-[3-Fluoro-2-(phosphonomethoxy)propyl]adenine EC50 to compound EC50 for CCR5 tropic HIV1 BaL infected in human TZM-bl cells. The class given is functional.
Data set [15] can be described thus: Cytotoxic activity against HEL cells assessed as alteration of cell morphology after 3 days by microscopic method. The class given is cell-based. As to conditions: human. Put shortly:
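HEL cells with compound; MCC is the lowest concentration giving microscopically detectable alteration of cell morphology.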

In data set [16] the test system is Human betaherpesvirus 5. Briefly: Antiviral activity against Human cytomegalovirus AD169 infected in HEL cells assessed as inhibition of virus-induced cytopathic effect. The class given is functional, cell-based. As to conditions: Human betaherpesvirus 5, AD169, HEL. Put shortly: as §2
The test system of data set [17] is Human immunodeficiency virus 1. Briefly: Antiviral activity against CCR5 tropic HIV1 BaL infected in human PHA-stimulated PBMC assessed as inhibition of viral replication by measuring reduction in p24 antigen production preincubated with cells for 30 mins followed by viral infection measured on day 10 post infection in presence of IL-2 by ELISA. The class given is functional. As to conditions: Human immunodeficiency virus 1, BaL. A digest of the protocol: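 PBMCs stimulated with 2 μg/mL PHA for 3 days at 37 °C, then 5 × 10^5 cells/ml preincubated 30 min at 37 °C with serial compound dilutions plus 2 ng/mL IL-2. Infected with 1500 pg/well HIV-1 BaL or 500 pg/well other isolates. IL-2 re-added on days 3 and 6. Supernatant p24 Ag measured by ELISA at day 10. EC50 is 50% inhibition of replication.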

The nature of data set [18]: Cytotoxicity against human PHA-stimulated PBMC assessed as cell viability by tetrazolium dye assay. The class given is cell-based.
Data set [19] in a line: Cytotoxic activity against HEL cells assessed as reduction in cell proliferation after 3 days by coulter counting method. The class given is cell-based. The conditions noted are these: human. Put shortly: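 HEL cells seeded at 5 × 10^3/well, grown 24 h, then given compound for 3 days at 37 °C. Cell number counted by Coulter counter. CC50 is 50% reduction of proliferation relative to untreated controls, read from graphic plots.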

The test system of data set [20] is Human immunodeficiency virus 1. Briefly: Antiviral activity against CCR5 tropic HIV1 BaL infected in human TZM-bl cells assessed as inhibition of virus-induced cytopathic effect preincubated with cells for 30 mins followed by viral infection measured after 48 hrs in presence of p-24 HIV-1 Ag by luciferase reporter gene assay. The class given is functional, cell-based. The conditions noted are these: Human immunodeficiency virus 1, BaL. Put shortly:
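TZM-bl cells, 1 × 10^4 per well in DMEM with 10% FBS and 10 mM […], incubated 30 min at 37 °C with compound. Then HIV-1 NL4.3 (X4) or BaL (R5) added at 100 pg p24 Ag per well. After 48 h, cells lysed with luciferase substrate. Tat-induced luminescence read after 10 min dark incubation as a measure of replication.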

With `CCCCCOC(=O)C[C@H](NP(=O)(CO[C@H](CF)Cn1cnc2c(N)ncnc21)Oc1ccccc1)C(=O)OCCCCC` (some centres not stated), in data set [1], the remaining at 14 h was 58%. The entries for the “Ratio EC50” value (with Human alphaherpesvirus 3 [2]; in the data set on Human alphaherpesvirus 3 [3]; in data set [14]) were 2000, 2000 and 1500, respectively. The 50% effective concentration (EC50) in data set [4] worked out at 30 nM; in the data set with Human betaherpesvirus 5 [5] it was 6.28 µM; in the data set with Hepatitis B virus [8], 20 nM; in the data set on Human alphaherpesvirus 3 [9], 50 nM; with Hepatitis B virus [12] it was 10 nM; in data set [13] it was 170 nM. Moreover, the concentration giving a half-maximal response (EC50) with Human betaherpesvirus 5 [16] is 3.97 µM; in [20], 4 nM. Also, the selectivity ratio in data set [6] turned out to be 39. The half-life at 1 µM in data set [7] is 89 min. Further, the 90% effect concentration (EC90) in the data set with Hepatitis B virus [8] was determined as 6.08 µM; with Hepatitis B virus [12], 1970 nM. Further, the Stability entry in [10] was “Stable”. For the same compound, the “Ratio CC50/EC50” value in data set [11] is 2256. Besides, the MCC at 72 h in data set [15] amounted to 31.4 µM. The IC50 in data set [17] was determined as 22 nM. The CC50 in data set [18] was determined as 2480 nM. Also, the 50% cytotoxic concentration (CC50) at 72 h in [19] stood at 1960 nM.
